Published values from different studies.
Compare with care: the assays were run in different laboratories.
Organism: Bacillus cereus

Compound	test	system	endpoint	value
O=C(O)CN1C(=O)/C(=C/c2c3ccccc3c(-c3ccc(N(c4ccccc4)c4ccccc4)cc3)c3ccccc23)SC1=S	microbial killing, broth dilution	ATCC10876	MBC	> 1000 µg/mL
Nc1ccc(-c2nc(-c3ccc(Oc4ccc(C(F)(F)F)cc4)cc3)no2)cc1	microbial growth, broth dilution	ATCC13061	MIC	4 µg/mL
O=C(Nc1ccc(S(=O)(=O)c2nccs2)cc1)c1cc(N=Nc2nccs2)ccc1O	microbial growth, broth dilution	–	MIC	200 µg/mL
CO[C@H]1O[C@H](COC(c2ccccc2)(c2ccccc2)c2ccccc2)[C@@H](OC(=O)c2ccc(C(C)(C)C)cc2)[C@H](OC(=O)c2ccc(C(C)(C)C)cc2)[C@H]1OC(=O)c1ccc(C(C)(C)C)cc1	microbial growth, broth dilution	–	MIC	0.75 µg/mL
CNC(=O)[C@@H](C)[C@H]1C(=O)/C(=C(O)/C=C/C(C)=C/[C@@H](C)[C@H]2O[C@@]3(C)O[C@H](C=C[C@@]34CO4)[C@@H]2C)C(=O)N1[C@@H]1CC[C@H](O)[C@H](C)O1	microbial growth	–	MIC	> 100 µM
CC(=O)NC[C@H]1CN(c2ccc(N3CCOCC3)c(F)c2)C(=O)O1	microbial growth, broth dilution	ATCC13061	MIC	1 µg/mL
O=C(O)CN1C(=O)/C(=C/c2ccc(-c3ccc(N(c4ccccc4)c4ccccc4)cc3)c3ccccc23)NC1=S	microbial growth, broth dilution	ATCC10876	MIC	> 1000 µg/mL
CN[C@H](CC(C)C)C(=O)N[C@H]1C(=O)N[C@@H](CC(N)=O)C(=O)N[C@H]2C(=O)N[C@H]3C(=O)N[C@H](C(=O)N[C@H](C(=O)O)c4cc(O)cc(O)c4-c4cc3ccc4O)[C@H](O)c3ccc(c(Cl)c3)Oc3cc2cc(c3O[C@@H]2O[C@H](CO)[C@@H](O)[C@H](O)[C@H]2O[C@H]2C[C@](C)(N)[C@H](O)[C@H](C)O2)Oc2ccc(cc2Cl)[C@H]1O	microbial growth, broth dilution	ATCC13061	MIC	1 µg/mL
O=C1NC(=S)S/C1=C\c1ccc(-c2ccc(N(c3ccccc3)c3ccccc3)cc2)cc1	microbial killing, broth dilution	ATCC10876	MBC	> 1000 µg/mL
O=C(O)c1cn(C2CC2)c2cc(N3CCNCC3)c(F)cc2c1=O	microbial growth	–	MIC	1.56 µM
